The nature of data set [1]: Antioxidant activity assessed as hydroxy radical-scavenging activity. The class given is physicochemical. The method, boiled down: (§1)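 Radical scavenging of each tannin measured against DPPH and hydroxy radicals by literature methods, with BHT and Trolox as reference antioxidants.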
Data set [2] can be described thus: Antioxidant activity assessed as DPPH radical-scavenging activity incubated for 30 mins by spectrophotometry. The class given is physicochemical. The method, boiled down: as §1
Data set [3] has as its system J774. Nature of the data set: Increase in cell viability of mouse J774 cells at 0.01 to 10 uM by MTT assay. The class given is functional, cell-based. (Tetrazolium assays rely on reduction of a dye to a coloured formazan, in cell work by metabolically active cells.)
Data set [4] deals with Liver microsome. Put plainly: Antioxidant activity assessed as inhibition of Fe2+-cysteine-induced lipid peroxidation in rat liver microsomes incubated for 30 mins by thiobarbituric acid based assay. It is filed as functional. The conditions noted are these: 0.5 h. Background: Liver microsomes are vesicles of endoplasmic reticulum, rich in cytochrome P450 enzymes.
Data set [5] concerns J774. Nature of the data set: Inhibition of nitric oxide production in LPS-induced mouse J774 cells at 0.01 to 10 uM incubated for 24 hrs by Griess reaction based assay. It is filed as functional, cell-based. In general terms: The Griess reaction detects nitrite, a stable product of nitric oxide.
In data set [6] the test system is Mus musculus. Nature of the data set: Anti-inflammatory activity in mouse model of croton oil-induced ear edema assessed as inhibition of ear swelling at 100 mg/kg, sc. It is filed as functional.
Data set [7] relates to Mus musculus. Nature of the data set: Anti-inflammatory activity in mouse model of carrageenan-induced paw edema assessed as inhibition of paw edema at 50 mg/kg, sc. The class given is functional.
For data set [8], the system named is J774. Put plainly: Inhibition of IL6 production in LPS-induced mouse J774 cells at 0.01 to 10 uM. It is filed as functional, cell-based.
Data set [9] has as its system Mus musculus. Nature of the data set: Anti-inflammatory activity in mouse model of croton oil-induced ear edema assessed as inhibition of ear swelling at 200 mg/kg, sc. It is filed as functional.
In data set [10] the test system is Mus musculus. Put plainly: Anti-inflammatory activity in DBA/1 mouse model of collagen induced arthritis assessed as inhibition of disease progression and development at 20 mg/kg, sc measured on day 57. The following applies: DBA/1, sc, 1368 h. It is filed as functional.
Data set [11] relates to J774. Nature of the data set: Inhibition of TNFalpha production in LPS-induced mouse J774 cells at 0.01 to 10 uM. The class given is functional, cell-based.
Data set [12] deals with Mus musculus. Nature of the data set: Anti-inflammatory activity in mouse model of croton oil-induced ear edema assessed as inhibition of ear swelling at 50 mg/kg, sc. The class given is functional.

Calls of active or inactive are those of the source. The calls are words filed in the database; no cut-off is given here. Some results are limits rather than exact numbers.

16 compounds from ChEMBL document CHEMBL3580579, “Anti-inflammatory Hydrolyzable Tannins from Myricaria bracteata” (J Nat Prod, 2015) can be followed below.

As usually defined, the IC50 is the concentration that gives 50% inhibition. The inhibition in vivo is the drop in the measured response relative to a control, in per cent.

Take `O=C(O)c1cc(O)c(O)c(O)c1` [GALLIC ACID]: the IC50 in [1] was determined as 15.7 µM; in data set [2], 7.23 µM.

On to `O=C(O[C@@H]1O[C@@H]2COC(=O)c3cc(O)c(O)c(O)c3-c3c(cc(O)c(O)c3O)C(=O)O[C@H]2[C@H](OC(=O)c2cc(O)c(O)c(O)c2)[C@H]1OC(=O)c1cc(O)c(O)c(O)c1Oc1cc2c(c(O)c1O)Oc1cc(cc(O)c1O)C(=O)O[C@@H]1O[C@H](CO)[C@@H](O)[C@H](OC(=O)c3cc(O)c(O)c(O)c3)[C@H]1OC2=O)c1cc(O)c(O)c(O)c1` [NILOTININ D8], for which the IC50 in [1] was found to be 32.5 µM; in data set [2], 4.67 µM. Moreover, the result in data set [3] was Active.

Regarding `O=C(O[C@@H]1O[C@@H]2COC(=O)c3cc(O)c(O)c(O)c3-c3c(cc(O)c(O)c3O)C(=O)O[C@H]2[C@H](OC(=O)c2cc(O)c(O)c(O)c2)[C@H]1OC(=O)c1cc(O)c(O)c(O)c1Oc1cc2c(c(O)c1O)Oc1cc(cc(O)c1O)C(=O)O[C@@H]1O[C@@H]3COC(=O)c4cc(O)c(O)c(O)c4-c4c(cc(O)c(O)c4O)C(=O)O[C@H]3[C@H](OC(=O)c3cc(O)c(O)c(O)c3)[C@H]1OC2=O)c1cc(O)c(O)c(Oc2c(C(=O)O[C@H]3[C@H](OC(=O)c4cc(O)c(O)c(O)c4)O[C@H](CO)[C@@H](O)[C@@H]3OC(=O)c3cc(O)c(O)c(O)c3)cc(O)c(O)c2O)c1`, the IC50 in data set [1] came out at 47.6 µM; in [2] it was 3.06 µM. The result in [3] was Active.

Consider `O=C1O[C@@H]2O[C@@H]3COC(=O)c4cc(O)c(O)c(O)c4-c4c(cc(O)c(O)c4O)C(=O)O[C@H]3[C@H](OC(=O)c3cc(O)c(O)c(O)c3)[C@H]2OC(=O)c2cc(Oc3c(C(=O)O[C@@H]4[C@@H](OC(=O)c5cc(O)c(O)c(O)c5)[C@@H]5OC(=O)c6cc(O)c(O)c(O)c6-c6c(cc(O)c(O)c6O)C(=O)OC[C@H]5O[C@H]4O)cc(O)c(O)c3O)c(O)c(O)c2Oc2cc1cc(O)c2O` [TAMARIXININ A], for which the IC50 in [4] is 18.4 µM; in data set [1], 41.5 µM; in [2], 3.57 µM. The inhibition result in [5], in data set [8] and in data set [11] was “inactive” throughout. Also, in [6], the inhibition in vivo at 100 mg/kg was 39%. The outcome in data set [3] was Active. Besides, the inhibition in vivo at 50 mg/kg in [7] came to 25%; in data set [12] it was 34.4%. Besides, the inhibition in vivo at 200 mg/kg in [9] stood at 69.8%. In data set [10], the inhibition in vivo at 20 mg/kg was 46%.

For the compound `Cc1c(C)c2c(c(C)c1O)CCC(C)(C(=O)O)O2` (stereo not drawn) [TROLOX], the results for the IC50 in data set [1] and in data set [2] were 76.7 µM and 8 µM, respectively.

As for `O=C(O[C@@H]1O[C@@H]2COC(=O)c3cc(O)c(O)c(O)c3-c3c(cc(O)c(O)c3O)C(=O)O[C@H]2[C@H](OC(=O)c2cc(O)c(O)c(O)c2)[C@H]1OC(=O)c1cc(O)c(O)c(O)c1Oc1cc(C(=O)O[C@@H]2O[C@@H]3COC(=O)c4cc(O)c(O)c(O)c4-c4c(cc(O)c(O)c4O)C(=O)O[C@H]3[C@H](OC(=O)c3cc(O)c(O)c(O)c3)[C@H]2OC(=O)c2cc(O)c(O)c(O)c2Oc2cc3c(c(O)c2O)Oc2cc(cc(O)c2O)C(=O)O[C@@H]2O[C@@H]4COC(=O)c5cc(O)c(O)c(O)c5-c5c(cc(O)c(O)c5O)C(=O)O[C@H]4[C@H](OC(=O)c4cc(O)c(O)c(O)c4)[C@H]2OC3=O)cc(O)c1O)c1cc(O)c(O)c(O)c1`, the IC50 in data set [1] came to 55.1 µM; in data set [2], 4.23 µM. Further, the result in [3] was Active.

Consider `O=C1O[C@@H]2O[C@H](CO)[C@@H](O)[C@H](OC(=O)c3cc(O)c(O)c(O)c3)[C@H]2OC(=O)c2cc(Oc3c(C(=O)O[C@H]4C(O)O[C@@H]5COC(=O)c6cc(O)c(O)c(O)c6-c6c(cc(O)c(O)c6O)C(=O)O[C@H]5[C@@H]4OC(=O)c4cc(O)c(O)c(O)c4)cc(O)c(O)c3O)c(O)c(O)c2Oc2cc1cc(O)c2O` (stereo partly drawn), for which the half-inhibitory concentration (IC50) is 15.8 µM in data set [1] and 2.4 µM in data set [2].

For `O=C(O[C@@H]1O[C@@H]2COC(=O)c3cc(O)c(O)c(O)c3-c3c(cc(O)c(O)c3O)C(=O)O[C@H]2[C@H](OC(=O)c2cc(O)c(O)c(O)c2)[C@H]1OC(=O)c1cc(O)c(O)c(O)c1Oc1cc2c(c(O)c1O)Oc1cc(cc(O)c1O)C(=O)O[C@@H]1O[C@@H]3COC(=O)c4cc(O)c(O)c(O)c4-c4c(cc(O)c(O)c4O)C(=O)O[C@H]3[C@H](OC(=O)c3cc(O)c(O)c(O)c3)[C@H]1OC2=O)c1cc(O)c(O)c(O)c1` [HIRTELLIN B], the concentration for half-maximal inhibition (IC50) is 48.8 µM in data set [4], 39.7 µM in [1] and 4.1 µM in data set [2]. For the same compound, the outcome in data set [3] was Active.

As for `COc1cc(C(=O)O[C@@H]2[C@@H](OC(=O)c3cc(OC)c(OC)c(OC)c3Oc3cc4c(c(OC)c3OC)Oc3cc(cc(OC)c3OC)C(=O)O[C@@H]3O[C@@H]5COC(=O)c6cc(OC)c(OC)c(OC)c6-c6c(cc(OC)c(OC)c6OC)C(=O)O[C@H]5[C@H](OC(=O)c5cc(OC)c(OC)c(OC)c5)[C@H]3OC4=O)[C@H](OC)O[C@@H]3COC(=O)c4cc(OC)c(OC)c(OC)c4-c4c(cc(OC)c(OC)c4OC)C(=O)O[C@@H]23)cc(OC)c1OC`, the IC50 in data set [1] and in data set [2] was > 100 µM in each case. Besides, the inhibition in vivo at 200 mg/kg in [9] is -0.7%.

For `O=C1O[C@@H]2O[C@@H]3COC(=O)c4cc(O)c(O)c(O)c4-c4c(cc(O)c(O)c4O)C(=O)O[C@H]3[C@H](OC(=O)c3cc(O)c(O)c(O)c3)[C@H]2OC(=O)c2cc(Oc3c(C(=O)O)cc(O)c(O)c3O)c(O)c(O)c2Oc2cc1cc(O)c2O` [NILOTININ M4], the half-inhibitory concentration (IC50) in data set [1] was determined as 38 µM; in data set [2], 3.16 µM.

Take `O=C(O[C@@H]1O[C@@H]2COC(=O)c3cc(O)c(O)c(O)c3-c3c(cc(O)c(O)c3O)C(=O)O[C@H]2[C@H](OC(=O)c2cc(O)c(O)c(O)c2)[C@H]1OC(=O)c1cc(O)c(O)c(O)c1-c1c(C(=O)O[C@@H]2O[C@@H]3COC(=O)c4cc(O)c(O)c(O)c4-c4c(cc(O)c(O)c4O)C(=O)O[C@H]3[C@H](OC(=O)c3cc(O)c(O)c(O)c3)[C@H]2OC(=O)c2cc(O)c(O)c(O)c2)cc(O)c(O)c1O)c1cc(O)c(O)c(O)c1` [HIRTELLIN A]: the IC50 stood at 15.6 µM in data set [4], 38.5 µM in [1] and 4.61 µM in [2]. In data set [3], the outcome was Active.

Regarding `COc1cc(C(=O)O[C@@H]2[C@H]3OC(=O)c4cc(Oc5c(C(=O)O[C@H]6[C@@H](OC)O[C@@H]7COC(=O)c8cc(OC)c(OC)c(OC)c8-c8c(cc(OC)c(OC)c8OC)C(=O)O[C@H]7[C@@H]6OC(=O)c6cc(OC)c(OC)c(OC)c6)cc(OC)c(OC)c5OC)c(OC)c(OC)c4Oc4cc(cc(OC)c4OC)C(=O)O[C@@H]3O[C@@H]3COC(=O)c4cc(OC)c(OC)c(OC)c4-c4c(cc(OC)c(OC)c4OC)C(=O)O[C@@H]23)cc(OC)c1OC`, the IC50 in data set [1] and in data set [2] was > 100 µM in each case. In addition, the inhibition in vivo at 200 mg/kg in data set [9] is 2.1%.

For `Cc1cc(C(C)(C)C)c(O)c(C(C)(C)C)c1` [BUTYLATED HYDROXYTOLUENE], the figures for the IC50 in data set [1] and in [2] were 22.6 µM and 7.08 µM, respectively.

With `O=C1O[C@@H]2O[C@@H]3COC(=O)c4cc(O)c(O)c(O)c4-c4c(cc(O)c(O)c4O)C(=O)O[C@H]3[C@H](OC(=O)c3cc(O)c(O)c(O)c3)[C@H]2OC(=O)c2cc(O)c(O)c(O)c2Oc2cc(cc(O)c2O)C(=O)O[C@@H]2O[C@@H]3COC(=O)c4cc(O)c(O)c(O)c4-c4c(cc(O)c(O)c4O)C(=O)O[C@H]3[C@H](OC(=O)c3cc(O)c(O)c(O)c3)[C@H]2OC(=O)c2cc(O)c(O)c(O)c2Oc2cc1cc(O)c2O`, the figures for the IC50 in data set [1] and in [2] were 42.9 µM and 4.43 µM, respectively. For the same compound, the outcome in data set [3] was Active.

With `O=C1O[C@@H]2O[C@@H]3COC(=O)c4cc(O)c(O)c(O)c4-c4c(cc(O)c(O)c4O)C(=O)O[C@H]3[C@H](OC(=O)c3cc(O)c(O)c(O)c3)[C@H]2OC(=O)c2cc(Oc3c(C(=O)O[C@H]4C(O)O[C@H](CO)[C@@H](O)[C@@H]4OC(=O)c4cc(O)c(O)c(O)c4)cc(O)c(O)c3O)c(O)c(O)c2Oc2cc1cc(O)c2O` (stereo partly drawn), the figures for the half-maximal inhibitory concentration (IC50) in data set [1] and in [2] were 36.8 µM and 4.73 µM, respectively.

For the compound `O=C1O[C@@H]2O[C@@H]3COC(=O)c4cc(O)c(O)c(O)c4-c4c(cc(O)c(O)c4O)C(=O)O[C@H]3[C@H](OC(=O)c3cc(O)c(O)c(O)c3)[C@H]2OC(=O)c2cc(Oc3c(C(=O)O[C@H]4[C@H](OC(=O)c5cc(O)c(O)c(O)c5)O[C@H](CO)[C@@H](O)[C@@H]4OC(=O)c4cc(O)c(O)c(O)c4)cc(O)c(O)c3O)c(O)c(O)c2Oc2cc1cc(O)c2O`, the IC50 in data set [1] was determined as 16.3 µM; in data set [2], 4.44 µM. The outcome in data set [3] was Active.
